The record followed here is ChEMBL document CHEMBL1240492, “3D-QSAR studies of latrunculin-based actin polymerization inhibitors using CoMFA and CoMSIA approaches” (Eur J Med Chem, 2010).

The structures appear in SMILES notation.

Usually IC50 stands for the midpoint of a concentration-inhibition curve. Low readings indicate greater potency, high ones weaker potency.

In this experiment the test system is MCF7. The experiment is described as follows: Antiproliferative activity against human MCF7 cells after 72 hrs by MTT assay. Particulars: MCF7, 72 h. The experiment is classed as functional, cell-based. An outline of the steps: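 MCF7 breast cancer cells in exponential growth seeded at 8 × 10^3 cells/well and left 24 h to attach. Medium was then switched to serum-free RPMI containing compound at […]. Cells were cultured 72 h at 37 °C in 5% CO2, then given MTT for 4 h and solubilized. A570 was converted to cell number using a hemocytometer-based standard curve. IC50 was obtained by nonlinear regression of log concentration versus cells/well.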
Molecule `COc1ccc(CC(=O)N2C(=O)SC[C@H]2[C@@]2(OC)C[C@H]3C[C@@H](CC[C@H](C)/C=C\C=C\CC/C(C)=C\C(=O)O3)O2)cc1` gave an IC50 of 15.4 µM.

Take `C/C1=C/C(=O)O[C@@H]2C[C@@H](CC[C@H](C)/C=C\C=C\CC1)O[C@@](OCCc1ccccc1)([C@@H]1CSC(=O)N1)C2`: the IC50 is 10 µM. Against the preceding molecule, the IC50 is about 1.5-fold lower.

Take `C/C1=C/C(=O)O[C@@H]2C[C@@H](CC[C@H](C)/C=C\C=C\CC1)O[C@@](OC(=O)c1ccccc1)([C@@H]1CSC(=O)N1)C2`: the midpoint of inhibition, the IC50, lay at 1.92 µM. Against the preceding molecule, the IC50 is about 5.2-fold lower.

`CO[C@]1([C@@H]2CSC(=O)N2C)C[C@H]2C[C@@H](CC[C@H](C)/C=C\C=C\CC/C(C)=C\C(=O)O2)O1` showed an IC50 of 13.1 µM.

For `CCN1C(=O)SC[C@H]1[C@@]1(OC)C[C@H]2C[C@@H](CC[C@H](C)/C=C\C=C\CC/C(C)=C\C(=O)O2)O1`, the IC50 is 20.7 µM.

In turn, `CO[C@]1([C@@H]2CSC(=O)N2C2CCCC2)C[C@H]2C[C@@H](CC[C@H](C)/C=C\C=C\CC/C(C)=C\C(=O)O2)O1` gave an IC50 of 5.2 µM. Compared with the last molecule, the IC50 is about 4-fold lower.

On to `CO[C@]1([C@@H]2CSC(=O)N2CCCO)C[C@H]2C[C@@H](CC[C@H](C)/C=C\C=C\CC/C(C)=C\C(=O)O2)O1`, for which the IC50 is 19.2 µM.

In the case of `CO[C@]1([C@@H]2CSC(=O)N2Cc2ccccc2)C[C@H]2C[C@@H](CC[C@H](C)/C=C\C=C\CC/C(C)=C\C(=O)O2)O1`, the IC50 is 1.28 µM.

Molecule `CO[C@]1([C@@H]2CSC(=O)N2C(=O)c2ccccc2)C[C@H]2C[C@@H](CC[C@H](C)/C=C\C=C\CC/C(C)=C\C(=O)O2)O1` gave an IC50 of 1.82 µM.

In turn, `CCN1C(=O)SC[C@H]1[C@@]1(O)C[C@H]2C[C@@H](CC[C@H](C)/C=C\C=C\CC/C(C)=C\C(=O)O2)O1` gave a half-maximal inhibitory concentration (IC50) of 1.05 µM.

Regarding `C/C1=C/C(=O)O[C@@H]2C[C@@H](CC[C@H](C)/C=C\C=C\CC1)O[C@@](O)([C@@H]1CSC(=O)N1Cc1ccccc1)C2`, the IC50 is 1.59 µM. Against the preceding molecule, the IC50 is about 1.5-fold higher.

`C/C1=C/C(=O)O[C@@H]2C[C@@H](CC[C@H](C)/C=C\C=C\CC1)O[C@@](O)([C@@H]1CSC(=O)N1CO)C2` showed an IC50 of 8.34 µM.

As for `CO[C@]1([C@@H]2CSC(=O)N2)C[C@H]2C[C@@H](CC[C@H](C)/C=C\C=C\CC/C(C)=C\C(=O)O2)O1`, half-maximal inhibition (IC50) was put at 10.2 µM.

In turn, `C/C1=C/C(=O)O[C@@H]2C[C@@H](CC[C@H](C)/C=C\C=C\CC1)O[C@@](OC(=O)NCCCl)([C@@H]1CSC(=O)N1)C2` showed an IC50 of 17.3 µM.

Molecule `C/C1=C/C(=O)O[C@@H]2C[C@@H](CC[C@H](C)/C=C\C=C\CC1)O[C@@](OC(=O)NCCCCl)([C@@H]1CSC(=O)N1)C2` showed an IC50 of 25.7 µM.

On to `C/C1=C/C(=O)O[C@@H]2C[C@@H](CC[C@H](C)/C=C\C=C\CC1)O[C@@](OC(=O)NCCBr)([C@@H]1CSC(=O)N1)C2`, for which the midpoint of inhibition, the IC50, lay at 19.4 µM.

`C/C1=C/C(=O)O[C@@H]2C[C@@H](CC[C@H](C)/C=C\C=C\CC1)O[C@@](OC(=O)NCc1ccccc1)([C@@H]1CSC(=O)N1)C2`: the midpoint of inhibition, the IC50, lay at 3.5 µM. Compared with the last molecule, the IC50 is about 5.5-fold lower.

`C/C1=C/C(=O)O[C@@H]2C[C@@H](CC[C@H](C)/C=C\C=C\CC1)O[C@@](OC(=O)Nc1ccccc1)([C@@H]1CSC(=O)N1)C2` had an IC50 of 7.69 µM. Compared with the last molecule, the IC50 is about 2.2-fold higher.

As to `CO[C@]1([C@@H]2CSC(=O)N2)C[C@H]2C[C@@H](CC[C@H](C)/C=C\CC/C(C)=C\C(=O)O2)O1` [15-METHOXYLATRUNCULIN B], the IC50 was 19.3 µM. This IC50 lies about 2.5-fold higher than the previous one.

The molecule `CCCCO[C@]1([C@@H]2CSC(=O)N2)C[C@H]2C[C@@H](CC[C@H](C)/C=C\CC/C(C)=C\C(=O)O2)O1` [15-O-BUTYLLATRUNCULIN B] had an IC50 of 50.1 µM.

Take `CCCCCCCCO[C@]1([C@@H]2CSC(=O)N2)C[C@H]2C[C@@H](CC[C@H](C)/C=C\CC/C(C)=C\C(=O)O2)O1` [15-O-OCTYLLATRUNCULIN B]: the IC50 was 50.1 µM.

As to `C/C1=C/C(=O)O[C@@H]2C[C@@H](CC[C@H](C)/C=C\C=C\CC1)O[C@@](O)([C@@H]1CSC(=O)N1)C2` [LATRUNCULIN A], the IC50 was 2.08 µM.

Molecule `C/C1=C/C(=O)O[C@@H]2C[C@@H](CC[C@H](C)/C=C\CC1)O[C@@](O)([C@@H]1CSC(=O)N1)C2` [LATRUNCULIN B] had an IC50 of 1.91 µM. The IC50 values of the last two molecules are within 1.5-fold of each other.

Molecule `CC(=O)N1C(=O)SC[C@H]1[C@@]1(O)C[C@H]2C[C@@H](CC[C@H](C)/C=C\CC/C(C)=C\C(=O)O2)O1` [N-ACETYLLATRUNCULIN B] had an IC50 of 4.3 µM.

Molecule `C/C1=C/C(=O)O[C@@H]2C[C@@H](CC[C@H](C)/C=C\CC1)O[C@@](O)([C@@H]1CSC(=O)N1CO)C2` [N-HYDROXYMETHYLLATRUNCULIN B] showed an IC50 of 2.35 µM.
